Assay results reported in ChEMBL document CHEMBL5108040, “N-1,2,3-Triazole-isatin derivatives: anti-proliferation effects and target identification in solid tumour cell lines” (RSC Med Chem, 2022).
Activity calls are given as the source filed them. The rule behind the calls is not given here.

Tests used:
[1] = test system: SW480; test: Antiproliferative activity against human SW480 cells assessed as inhibition of cell growth incubated for 72 hrs by MTT assay; format: functional, cell-based; conditions: SW480, 72 h
In short: (§1)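 MTT assay in human tumour lines SW480 (colon), A549 (lung adenocarcinoma), MCF7 and MDA-MB-231 (breast), in non-tumorigenic breast MCF10A, and in human embryonic kidney Hek293 as non-tumour reference. Compounds tested at several concentrations for 72 h; IC50 derived from dose-response and given as mean ± error. Cisplatin as reference.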

[2] = test system: A549; test: Antiproliferative activity against human A549 cells assessed as inhibition of cell growth incubated for 72 hrs by MTT assay; format: functional, cell-based; conditions: A549, 72 h; in short: as §1
[3] = Cytotoxicity against HEK293 cells assessed as inhibition of cell growth incubated for 72 hrs by MTT assay; format: toxicity, cell-based; conditions: human; in short: as §1
[4] = test system: MCF7; test: Downregulation of EP300 gene expression in human MCF7 cells at IC50 concentration incubated for 72 hrs by RT-PCR analysis; format: functional, cell-based
[5] = test system: MCF-10A; test: Antiproliferative activity against human MCF-10A cells assessed as inhibition of cell growth incubated for 72 hrs by MTT assay; format: functional, cell-based; in short: as §1
[6] = test system: MDA-MB-231; test: Downregulation of EP300 gene expression in human MDA-MB-231 cells at IC50 concentration incubated for 72 hrs by RT-PCR analysis; format: functional, cell-based
[7] = test system: MCF7; test: Antiproliferative activity against human MCF7 cells assessed as inhibition of cell growth incubated for 72 hrs by MTT assay; format: functional, cell-based; conditions: MCF7, 72 h; in short: as §1
[8] = test system: MDA-MB-231; test: Antiproliferative activity against human MDA-MB-231 cells assessed as inhibition of cell growth incubated for 72 hrs by MTT assay; format: functional, cell-based; conditions: MDA-MB-231, 72 h; in short: as §1
[9] = test system: MCF7; test: Downregulation of LYPLA2 gene expression in human MCF7 cells at IC50 concentration incubated for 72 hrs by RT-PCR analysis; format: functional, cell-based
In short: (§2)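 mRNA levels measured by qPCR in MCF7, MDA-MB-231 and MCF10A breast cells after compound treatment, against DMSO-treated vehicle control. LYPLA2 expression given as a ratio to GAPDH. Statistics by Brown-Forsythe and Welch ANOVA with Dunnett T3 correction; p < 0.05 and p < 0.01 marked.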

[10] = test system: MDA-MB-231; test: Downregulation of LYPLA2 gene expression in human MDA-MB-231 cells at IC50 concentration incubated for 72 hrs by RT-PCR analysis; format: functional, cell-based; in short: as §2
[11] = Antiproliferative activity against human SW182 cells assessed as inhibition of cell growth at 2.5 to 2 mM incubated for 24 hrs by MTT assay relative to control; format: functional; set-up: scale not given: the % may be the effect or the level left; conditions: dose 2.5-2 mM, at 2 to 2.5 mM
[12] = Antiproliferative activity against human H199 cells assessed as inhibition of cell growth at 2.5 to 2 mM incubated for 24 hrs by MTT assay relative to control; format: functional; set-up: scale not given: the % may be the effect or the level left; conditions: dose 2.5-2 mM, at 2 to 2.5 mM
[13] = test system: MCF-10A; test: Downregulation of LYPLA2 gene expression in human MCF-10A cells at IC50 concentration incubated for 72 hrs by RT-PCR analysis; format: functional, cell-based; in short: as §2

Row | SMILES | IC50 [1] | IC50 [2] | IC50 at 72 h [3] | also measured
1 | COc1ccc([C@@]2(O)C(=O)N(Cc3cn(Cc4ccccc4)nn3)c3ccccc32)cc1 | 36.6 µM | 95.9 µM | 38 µM | 
2 | Cc1ccc2c(c1)C(=O)C(=O)N2Cc1cn(Cc2ccccc2)nn1 | 26.6 µM | 41.5 µM | 26.9 µM | Activity [4]: Active; IC50 [5]: 1.54 µM; Activity [6]: Active; IC50 [7]: 1.5 µM; IC50 [8]: 2.4 µM
3 | O=C1C(=O)N(Cc2cn(Cc3ccccc3)nn2)c2ccccc21 | 32.2 µM | 54.7 µM | 63.7 µM | Activity [4]: Active; IC50 [5]: 1.8 µM; Activity [6]: Active; IC50 [7]: 1.39 µM; IC50 [8]: 2.95 µM
4 | O=C1N(Cc2cn(Cc3ccccc3)nn2)c2ccc(Br)cc2[C@@]1(O)c1ccccc1 | 18.9 µM | 29.3 µM | 87.3 µM | IC50 [5]: 1.1 µM; IC50 [7]: 2.04 µM; IC50 [8]: 1.62 µM
5 | O=C1N(Cc2cn(Cc3ccccc3)nn2)c2ccccc2[C@]1(O)c1ccc(F)cc1 | 32.1 µM | 77.3 µM | 53.5 µM | 
6 | O=C1N(Cc2cn(Cc3ccccc3)nn2)c2ccc(Br)cc2[C@]1(O)c1ccccc1 | 28.7 µM | 65.9 µM | 36.1 µM | Activity [9]: Active; IC50 [5]: 1.02 µM; Activity [10]: Active; IC50 [7]: 1.49 µM; IC50 [8]: 1.41 µM
7 | CCCCn1cc(CN2C(=O)[C@](O)(c3ccccc3)c3ccccc32)nn1 | > 100 µM | > 100 µM | > 100 µM | 
8 | O=C1N(Cc2cn(Cc3ccccc3)nn2)c2ccccc2[C@@]1(O)c1ccsc1 | 62.5 µM | 98 µM | 46.4 µM | 
9 | O=C1N(Cc2cn(Cc3ccccc3)nn2)c2ccccc2[C@]1(O)c1ccccc1 | 75.3 µM | > 100 µM | > 100 µM | 
10 | O=C1N(Cc2cn(Cc3ccccc3)nn2)c2ccccc2[C@@]1(O)c1ccccc1 | 62.4 µM | > 100 µM | > 100 µM | 
11 | CS(=O)(=O)c1ccc2nc(NC(=O)Cn3cc(CN4C(=O)C(=O)c5ccccc54)nn3)sc2c1 |  |  |  | Activity [11]: >50%; Activity [12]: >50%
12 | O=C(Cn1cc(CN2C(=O)C(=O)c3ccccc32)nn1)Nc1nc2ccccc2s1 |  |  |  | Activity [11]: >50%; Activity [12]: >50%
13 | COc1ccc([C@]2(O)C(=O)N(Cc3cn(Cc4ccccc4)nn3)c3ccccc32)cc1 | 75.8 µM | > 100 µM | > 100 µM | 
14 | Cc1ccc2nc(NC(=O)Cn3cc(CN4C(=O)C(=O)c5ccccc54)nn3)sc2c1 |  |  |  | Activity [11]: >50%; Activity [12]: >50%
15 | O=C1N(Cc2cn(Cc3ccccc3)nn2)c2ccccc2[C@@]1(O)c1ccc(F)cc1 | 28.2 µM | 72.1 µM | 50.3 µM | 
16 | CC(C)[C@@H]1CC[C@@H](C)C[C@@H]1n1cc(CN2C(=O)C3(OCCO3)c3ccccc32)nn1 | > 100 µM | > 100 µM | > 100 µM | 
17 | O=C1N(Cc2cn(Cc3ccccc3)nn2)c2ccccc2[C@]1(O)c1ccc2ccccc2c1 | 8.7 µM | 23.5 µM | 14 µM | 
18 | Cc1ccc([C@]2(O)C(=O)N(Cc3cn(Cc4ccccc4)nn3)c3ccccc32)cc1 | > 100 µM | > 100 µM | > 100 µM | 
19 | O=C1N(Cc2cn(Cc3ccccc3)nn2)c2ccccc2[C@@]1(O)c1ccc2ccccc2c1 | 9.9 µM | 28.3 µM | 12.4 µM | Activity [13]: Active; IC50 [5]: 1.33 µM; Activity [10]: Active; IC50 [7]: 1.75 µM; IC50 [8]: 3.1 µM
20 | O=C1N(Cc2cn(Cc3ccccc3)nn2)c2ccccc2[C@]1(O)c1ccsc1 | 29.5 µM | > 100 µM | 64 µM | 
21 | CCCCn1cc(CN2C(=O)[C@@](O)(c3ccccc3)c3ccccc32)nn1 | > 100 µM | > 100 µM | > 100 µM | 
22 | CC(C)[C@@H]1CC[C@@H](C)C[C@@H]1n1cc(CN2C(=O)C(=O)c3ccccc32)nn1 | 8.9 µM | 53.8 µM | 23.1 µM | Activity [4]: Active; IC50 [5]: 1.08 µM; Activity [6]: Active; IC50 [7]: 1.34 µM; IC50 [8]: 1.79 µM
23 | O=C1N(Cc2cn(Cc3ccccc3)nn2)c2ccccc2[C@@]1(O)c1cccc(O)c1 | 31.8 µM | > 100 µM | 33.7 µM | 
